Data published in ChEMBL document CHEMBL1143122, “Novel analogs of D-e-MAPP and B13. Part 1: synthesis and evaluation as potential anticancer agents” (Bioorg Med Chem, 2008).

Columns and labels:
NCI-H322M = assay: Antiproliferative activity against human NCI-H322M cells after 48 hrs; assay type: functional; details: for CC50: read-out: Log LC50 (the source's name) (converted); for TGI: read-out: Log TGI (converted)
In short: (§1)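 NCI 60-cell screen. Cells were grown in RPMI 1640 with 5% FBS and 2 mM L-glutamine, then plated at 5,000–40,000 cells/well according to doubling time and preincubated for 24 h at 37 °C in 5% CO2. Compounds were dissolved in DMSO at 400× the top final concentration and tested at five 10-fold dilutions from 10−4 to 10−8 M for 48 h. Growth was read spectrophotometrically; GI50 is 50% net protein reduction.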

OVCAR-5 = assay: Antiproliferative activity against human OVCAR5 cells after 48 hrs; assay type: functional; details: OVCAR-5, 48 h; for CC50: read-out: Log LC50 (the source's name) (converted); for TGI: read-out: Log TGI (converted); in short: as §1
SN12C = assay: Antiproliferative activity against human SN12C cells after 48 hrs; assay type: functional; details: for TGI: read-out: Log TGI (converted); in short: as §1
HCT-116 = assay: Antiproliferative activity against human HCT116 cells after 48 hrs; assay type: functional; details: HCT-116, 48 h; for TGI: read-out: Log TGI (converted); in short: as §1
NCI-H460 = assay: Antiproliferative activity against human NCI-H460 cells after 48 hrs; assay type: functional; details: NCI-H460, 48 h; for TGI: read-out: Log TGI (converted); in short: as §1
OVCAR-8 = assay: Antiproliferative activity against human OVCAR8 cells after 48 hrs; assay type: functional; details: OVCAR-8, 48 h; for TGI: read-out: Log TGI (converted); in short: as §1
HCT-15 = assay: Antiproliferative activity against human HCT15 cells after 48 hrs; assay type: functional; details: Homo sapiens, HCT-15, 48 h; for TGI: read-out: Log TGI (converted); in short: as §1
RPMI-8226 = assay: Antiproliferative activity against human RPMI8226 cells after 48 hrs; assay type: functional; details: RPMI-8226, 48 h; for CC50: read-out: Log LC50 (the source's name) (converted); for TGI: read-out: Log TGI (converted); in short: as §1
TK-10 = assay: Antiproliferative activity against human TK10 cells after 48 hrs; assay type: functional; details: TK-10, 48 h; for CC50: read-out: Log LC50 (the source's name) (converted); for TGI: read-out: Log TGI (converted)
In short: (§2)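 NCI 60-cell-line screen. Lines grown in RPMI 1640 with 5% fetal bovine serum and 2 mM L-glutamine, plated at 5,000–40,000 cells/well according to doubling time, left 24 h at 37 °C in 5% CO2. Drug stocks in DMSO at 400-fold the top final concentration. Five 10-fold dilutions, 10−4 to 10−8 M, incubated 48 h. Growth read spectrophotometrically as net protein; GI50 taken as 50% reduction.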

CAKI-1 = assay: Antiproliferative activity against human CAKI1 cells after 48 hrs; assay type: functional; details: CAKI-1, 48 h; for CC50: read-out: Log LC50 (the source's name) (converted); for TGI: read-out: Log TGI (converted); in short: as §1
COLO 205 = assay: Antiproliferative activity against human COLO205 cells after 48 hrs; assay type: functional; details: COLO 205, 48 h; for CC50: read-out: Log LC50 (the source's name) (converted); for TGI: read-out: Log TGI (converted); in short: as §1
MOLT-4 = assay: Antiproliferative activity against human MOLT4 cells after 48 hrs; assay type: functional; details: MOLT-4, 48 h; in short: as §1
[1] = Antiproliferative activity against human HL60(TB) cells after 48 hrs; assay type: functional, HL-60(TB); details: HL-60, 48 h; for TGI: read-out: Log TGI (converted)
In short: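 NCI 60-line panel screen: cells grown in RPMI 1640 with 5% fetal bovine serum and 2 mM L-glutamine, plated at 5,000–40,000 cells/well by doubling time, and preincubated 24 h at 37 °C in 5% CO2. Drugs were solubilised in DMSO at 400-fold the final maximum and tested at five 10-fold dilutions from 10−4 to 10−8 M for 48 h. Net protein was read spectrophotometrically, and the concentration giving 50% reduction was reported as log10 GI50.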

MDA-MB-231 = assay: Antiproliferative activity against human MDA-MB-231 cells after 48 hrs; assay type: functional; details: MDA-MB-231, 48 h; for TGI: read-out: Log TGI (converted); in short: as §1
786-0 = assay: Antiproliferative activity against human 786-0 cells after 48 hrs; assay type: functional; details: 786-0, 48 h; for CC50: read-out: Log LC50 (the source's name) (converted); for TGI: read-out: Log TGI (converted); in short: as §1
RXF 393 = assay: Antiproliferative activity against human RXF393 cells after 48 hrs; assay type: functional; details: RXF 393, 48 h; for CC50: read-out: Log LC50 (the source's name) (converted); for TGI: read-out: Log TGI (converted); in short: as §1
Malme-3M = assay: Antiproliferative activity against human MALME3M cells after 48 hrs; assay type: functional; details: for TGI: read-out: Log TGI (converted); in short: as §1
NCI-H226 = assay: Antiproliferative activity against human NCI-H226 cells after 48 hrs; assay type: functional; details: NCI-H226, 48 h; for TGI: read-out: Log TGI (converted); in short: as §1
SF-295 = assay: Antiproliferative activity against human SF295 cells after 48 hrs; assay type: functional; details: SF-295, 48 h; for TGI: read-out: Log TGI (converted); in short: as §1
SK-MEL-2 = assay: Antiproliferative activity against human SKMEL2 cells after 48 hrs; assay type: functional; details: SK-MEL-2, 48 h; for TGI: read-out: Log TGI (converted); in short: as §1
UACC-62 = assay: Antiproliferative activity against human UACC62 cells after 48 hrs; assay type: functional; details: UACC-62, 48 h; for TGI: read-out: Log TGI (converted); in short: as §2
[2] = Antiproliferative activity against human NCI-ADR-RES cells after 48 hrs; assay type: functional; details: for TGI: read-out: Log TGI (converted); in short: as §1
BT-549 = assay: Antiproliferative activity against human BT549 cells after 48 hrs; assay type: functional; details: BT-549, 48 h; for TGI: read-out: Log TGI (converted); in short: as §1
A498 = assay: Antiproliferative activity against human A498 cells after 48 hrs; assay type: functional; details: A498, 48 h; for CC50: read-out: Log LC50 (the source's name) (converted); for TGI: read-out: Log TGI (converted); in short: as §1
NCI-H23 = assay: Antiproliferative activity against human NCI-H23 cells after 48 hrs; assay type: functional; details: NCI-H23, 48 h; for CC50: read-out: Log LC50 (the source's name) (converted); for TGI: read-out: Log TGI (converted); in short: as §1
[3] = read-out: Log LC50 (the source's name) (converted)

CCCCCCCCCCCCCCN[C@@H](CO)Cc1ccccc1
GI50 (NCI-H322M): 2 µM
CC50 (NCI-H322M): 7.41 µM
TGI (NCI-H322M): 3.89 µM
GI50 (OVCAR-5): 2.4 µM
CC50 (OVCAR-5): 15.8 µM
TGI (OVCAR-5): 5.5 µM
GI50 (SN12C): 1.86 µM
LC50 (50% net cell kill) (SN12C): 7.41 µM
TGI (SN12C): 3.72 µM
GI50 (HCT-116): 2.04 µM
LC50 (HCT-116): 6.76 µM
TGI (HCT-116): 3.72 µM
GI50 (NCI-H460): 1.82 µM
CC50 (NCI-H460; [3]): 6.17 µM
TGI (NCI-H460): 3.39 µM
GI50 (OVCAR-8): 1.91 µM
TGI (OVCAR-8): 3.8 µM
GI50 (HCT-15): 1.7 µM
LC50 (HCT-15): 5.89 µM
TGI (HCT-15): 3.16 µM
GI50 (RPMI-8226): 1.55 µM
CC50 (RPMI-8226): 7.41 µM
TGI (RPMI-8226): 3.39 µM
GI50 (TK-10): 2.04 µM
CC50 (TK-10): 6.76 µM
TGI (TK-10): 3.72 µM
GI50 (CAKI-1): 1.66 µM
CC50 (CAKI-1): 5.62 µM
TGI (CAKI-1): 3.09 µM
GI50 (COLO 205): 1.66 µM
CC50 (COLO 205): 6.03 µM
TGI (COLO 205): 3.16 µM
GI50 (MOLT-4): 2.04 µM
LC50 (MOLT-4): 9.33 µM
TGI (MOLT-4; read-out: Log TGI (converted)): 4.37 µM
GI50 [1]: 1.78 µM
LC50 [1]: 9.33 µM
TGI [1]: 4.07 µM
GI50 (MDA-MB-231): 2 µM
LC50 (50% lethal concentration) (MDA-MB-231): 6.61 µM
TGI (MDA-MB-231): 3.63 µM
GI50 (786-0): 1.82 µM
CC50 (786-0): 5.89 µM
TGI (786-0): 3.24 µM
GI50 (RXF 393): 1.7 µM
CC50 (RXF 393): 6.92 µM
TGI (RXF 393): 3.47 µM
GI50 (Malme-3M): 2 µM
LC50 (Malme-3M): 6.31 µM
TGI (Malme-3M): 3.55 µM
GI50 (NCI-H226): 1.91 µM
TGI (NCI-H226): 3.8 µM
GI50 (SF-295): 1.78 µM
LC50 (SF-295): 6.17 µM
TGI (SF-295): 3.31 µM
GI50 (SK-MEL-2): 2.69 µM
LC50 (SK-MEL-2): > 100 µM
TGI (SK-MEL-2): 5.5 µM
GI50 (UACC-62): 2 µM
LC50 (UACC-62): 7.94 µM
TGI (UACC-62): 3.98 µM
GI50 [2]: 1.86 µM
LC50 [2]: 6.31 µM
TGI [2]: 3.47 µM
LC50 (BT-549): 4.57 µM
TGI (BT-549): 1.78 µM
GI50 (A498): 14.5 µM
CC50 (A498): 52.5 µM
TGI (A498): 27.5 µM
GI50 (NCI-H23): 2.09 µM
CC50 (NCI-H23): 9.77 µM
TGI (NCI-H23): 4.47 µM

CCCCCCCCCCCCCCN[C@H](CO)[C@H](O)c1ccccc1
GI50 (NCI-H322M): 2.14 µM
CC50 (NCI-H322M): 7.24 µM
TGI (NCI-H322M): 3.89 µM
GI50 (OVCAR-5): 2.09 µM
CC50 (OVCAR-5): 7.08 µM
TGI (OVCAR-5): 3.8 µM
GI50 (SN12C): 1.74 µM
LC50 (50% net cell kill) (SN12C): 6.46 µM
TGI (SN12C): 3.31 µM
GI50 (HCT-116): 1.74 µM
LC50 (HCT-116): 5.62 µM
TGI (HCT-116): 3.16 µM
GI50 (NCI-H460): 1.86 µM
TGI (NCI-H460): 3.47 µM
GI50 (OVCAR-8): 1.86 µM
TGI (OVCAR-8): 3.8 µM
GI50 (HCT-15): 1.91 µM
LC50 (HCT-15): 6.03 µM
TGI (HCT-15): 3.39 µM
GI50 (RPMI-8226): 1.66 µM
CC50 (RPMI-8226): 7.76 µM
TGI (RPMI-8226): 3.63 µM
GI50 (TK-10): 2 µM
CC50 (TK-10): 13.8 µM
TGI (TK-10): 4.68 µM
GI50 (CAKI-1): 1.66 µM
CC50 (CAKI-1): 7.76 µM
TGI (CAKI-1): 3.55 µM
GI50 (COLO 205): 1.86 µM
CC50 (COLO 205): 6.17 µM
TGI (COLO 205): 3.39 µM
GI50 (MOLT-4): 2.09 µM
GI50 [1]: 3.31 µM
LC50 [1]: 8.51 µM
TGI [1]: 3.72 µM
GI50 (MDA-MB-231): 1.74 µM
LC50 (50% lethal concentration) (MDA-MB-231): 6.61 µM
TGI (MDA-MB-231): 3.39 µM
GI50 (786-0): 1.62 µM
CC50 (786-0): 5.62 µM
TGI (786-0): 3.02 µM
GI50 (RXF 393): 1.15 µM
CC50 (RXF 393): 5.13 µM
TGI (RXF 393): 2.45 µM
GI50 (Malme-3M): 2.09 µM
LC50 (Malme-3M): 9.55 µM
TGI (Malme-3M): 3.8 µM
GI50 (NCI-H226): 3.24 µM
CC50 (NCI-H226; [3]): > 100 µM
TGI (NCI-H226): 11.7 µM
GI50 (SF-295): 1.86 µM
LC50 (SF-295): 6.76 µM
TGI (SF-295): 3.55 µM
GI50 (SK-MEL-2): 2.14 µM
LC50 (SK-MEL-2): > 100 µM
TGI (SK-MEL-2): 4.79 µM
GI50 (UACC-62): 1.82 µM
LC50 (UACC-62): 7.59 µM
TGI (UACC-62): 3.72 µM
GI50 [2]: 2.09 µM
LC50 [2]: 6.92 µM
TGI [2]: 3.8 µM
GI50 (BT-549): 1.29 µM
LC50 (BT-549): 5.5 µM
TGI (BT-549): 2.63 µM
GI50 (A498): 18.2 µM
CC50 (A498): > 100 µM
TGI (A498): 42.7 µM
GI50 (NCI-H23): 3.55 µM
CC50 (NCI-H23): 64.6 µM
TGI (NCI-H23): 9.77 µM
